Published values from different studies.
Lines come from different studies, so protocols differ.
Target: Serine/threonine-protein kinase TNNI3K (TNNI3K, Homo sapiens, UniProt Q59H18)
Residues used in one study (Q59H18 1-835): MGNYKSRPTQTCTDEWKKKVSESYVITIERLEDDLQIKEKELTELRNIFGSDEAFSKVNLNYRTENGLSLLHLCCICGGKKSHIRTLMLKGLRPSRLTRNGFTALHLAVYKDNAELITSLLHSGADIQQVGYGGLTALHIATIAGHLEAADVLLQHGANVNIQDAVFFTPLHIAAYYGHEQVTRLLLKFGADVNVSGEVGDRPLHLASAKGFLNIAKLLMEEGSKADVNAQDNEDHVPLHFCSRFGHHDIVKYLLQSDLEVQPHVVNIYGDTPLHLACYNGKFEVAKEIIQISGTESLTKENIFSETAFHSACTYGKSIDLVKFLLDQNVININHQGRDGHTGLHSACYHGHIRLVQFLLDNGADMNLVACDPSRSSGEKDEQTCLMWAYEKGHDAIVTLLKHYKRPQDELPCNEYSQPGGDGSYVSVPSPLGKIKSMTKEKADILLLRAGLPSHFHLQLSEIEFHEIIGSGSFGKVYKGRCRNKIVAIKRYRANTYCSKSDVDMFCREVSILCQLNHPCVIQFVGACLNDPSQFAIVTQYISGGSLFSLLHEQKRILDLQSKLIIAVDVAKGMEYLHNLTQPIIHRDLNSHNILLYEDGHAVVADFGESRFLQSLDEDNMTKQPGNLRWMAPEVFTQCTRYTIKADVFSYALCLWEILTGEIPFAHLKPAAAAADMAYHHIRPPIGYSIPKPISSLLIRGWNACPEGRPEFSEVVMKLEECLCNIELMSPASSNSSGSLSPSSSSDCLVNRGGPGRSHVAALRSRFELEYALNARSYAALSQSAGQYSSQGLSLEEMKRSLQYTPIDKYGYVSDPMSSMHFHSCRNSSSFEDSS

SMILES	test	setting	remaining binding [%]
CN(CCCC(F)(F)F)c1nccc(-c2cnn3ncccc23)n1	binding	1 µM	100
COc1cnc(Nc2cccc(S(N)(=O)=O)c2)nc1N1CCN(c2ccccc2)C(=O)C1	binding, competition with immobilised ligand	1 µM	86
Cc1c[nH]c2nccc(Oc3c(F)cc(Nc4cc(Cl)nc(N)n4)cc3F)c12	cell-free assay, competition with immobilised ligand	0.1 µM	98
Cc1cnn2ncc(-c3ccnc(N(C)C)n3)c2c1	binding	1 µM	100
COc1ccc2c(O[C@@H]3C[C@H]4C(=O)N[C@]5(C(=O)O)CC5/C=C\CCCCC[C@H](NC(=O)OC5CCCC5)C(=O)N4C3)cc(-c3csc(NC(=O)C(C)C)n3)nc2c1C (stereo partly shown)	cell-free assay, competition with immobilised ligand	1 µM	100
c1cnn2ncc(-c3ccnc(N4CCC45COC5)n3)c2c1	binding	1 µM	100
CCOC(=O)c1cc2cc(-c3cc(C(=O)NCc4ccc(C(=O)O)cc4)nn3C)ccc2[nH]1	cell-free assay, competition with immobilised ligand	0.1 µM	100
Cc1cnc(Nc2ccc(C(=O)N3CCC(N4CCCC4)CC3)cc2)nc1-c1cc2ccccc2s1	binding, competition with immobilised ligand	1 µM	31
CN(C)c1ncc(F)c(-c2cnn3ncccc23)n1	binding	1 µM	100
O=C(c1ccc(Nc2ncc(Cl)c(-c3ccc(Cl)s3)n2)cc1)N1CCC(N2CCCC2)CC1	binding, competition with immobilised ligand	1 µM	50
CN(c1nccc(-c2cnn3ncccc23)n1)C1CC1	binding	1 µM	84
O=C(Nc1c[nH]nc1C(=O)NC1CCNCC1)c1cc(F)cc(F)c1	binding, competition with immobilised ligand	1 µM	95
Cn1nc(C(F)(F)F)cc1-c1cnc(N2CCc3cc(S(=O)(=O)Nc4c(F)cc(Cl)cc4F)cc(N4CCCC4=O)c32)nc1	cell-free assay, competition with immobilised ligand	1 µM	65
FC(F)(F)Oc1cccc(-c2cnc3ccc(-c4ccncc4)nn23)c1	binding, competition with immobilised ligand	5 µM	91
COc1ncc2cc3ccccc3nc2c1C#N	cell-free assay, competition with immobilised ligand	5 µM	100
C[C@@H]1CCN(c2nccc(-c3cnn4ncccc34)n2)C1	binding	1 µM	100
c1cncc(-c2cccc(Nc3nccc(NC4CCCCC4)n3)c2)c1	binding, competition with immobilised ligand	10 µM	95
N[C@H]1CCN(c2nccc(-c3cnn4ncccc34)n2)C1	binding	1 µM	100
CS(=O)(=O)c1cc(C2(NC(=O)c3cncc4c3cnn4-c3ccc(F)cc3)CC2)ccn1	cell-free assay, competition with immobilised ligand	1 µM	64
CNC(=O)[C@@H]1CC[C@@H](n2c(-c3ccc4cnccc4c3)nc3ccc(C(=O)NCc4cccc(C(N)=O)c4)cc32)C1	binding, competition with immobilised ligand	1 µM	100
O=C(NCCCN1CCOCC1)c1ccc(Nc2nccc(-c3cc4ccccc4s3)n2)cc1	binding, competition with immobilised ligand	1 µM	70
Nc1cnc(N2CCc3cc(S(=O)(=O)Nc4c(F)cc(Cl)cc4F)cc(N4CCCC4=O)c32)nc1	binding, competition with immobilised ligand	1 µM	49
